Experimental data taken from article PMC4334291 (Journal of Chemical Information and Modeling, 2014).

Assays:
[1] = tested on: MDCK cells; experiment: Mammalian cells growth/toxicity assay; assay type: cell-based, Canine; details: 30 μM, 1 day
Procedure, shortened: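 MDCK cells kept in DMEM with 10% FBS, penicillin/streptomycin and 2 mM L-glutamine. Seeded at 5.0 × 10^3 cells/well for 6 h (37 °C, 5% CO2), then starved overnight in 0.25% FBS DMEM. Exposed for 1 day to test compound at 30 μM or ampicillin 30 μM (negative control). CCK-8 added; A450 of WST-8 formazan read after 3 h. Four independent experiments, mean ± SEM, Dunnett's test.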

[2] = tested on: SH-SY5Y cells; experiment: Mammalian cells growth/toxicity assay; assay type: cell-based, human; details: data not shown; 2 days
[3] = tested on: S. epidermidis ATCC 12228; experiment: Bacterial growth assay, S. epidermidis; assay type: cell-based, Staphylococcus epidermidis; details: 100 μM, after 6 h
Procedure, shortened: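 Overnight culture at 37 °C and 300 rpm in 1% peptone, 1% beef extract, 0.5% NaCl (pH 7.1), diluted 15×. Grown at 37 °C and 300 rpm with test compound at 100 μM, 0.3% DMSO (negative control) or ampicillin 100 μg/mL (positive control). A595 read at 6 h. Four independent experiments, mean ± SEM, Bonferroni all-pair comparison.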

[4] = tested on: E. coli JM109; experiment: Bacterial growth assay, E. coli JM109; assay type: cell-based; details: data not shown
Procedure, shortened: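 JM109 culture handled as follows: overnight growth at 37 °C, 300 rpm, in 0.5% yeast extract/1% tryptone/0.5% NaCl medium (pH 7.0), then 10× dilution. Incubated at 37 °C, 300 rpm, in medium with test compound, 0.3% DMSO as negative control or ampicillin as positive control. Culture absorbance at 595 nm read after 4, 6 and 8 h.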

[5] = tested on: E. coli BL21; experiment: Bacterial growth assay, E. coli BL21; assay type: cell-based; details: 100 μM, 4 and 8 h
Procedure, shortened: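 E. coli BL21 grown overnight at 37 °C and 300 rpm in 0.5% yeast extract, 1% tryptone, 0.5% NaCl (pH 7.0), then diluted 10×. Grown at 37 °C and 300 rpm with test compound at 100 μM, 0.3% DMSO (negative control) or ampicillin 100 μM (positive control). A595 read at 4, 6 and 8 h. Four independent experiments, mean ± SEM, Dunnett's test.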

[6] = biological target: wild-type saDHFR (Staphylococcus aureus, UniProt P0A017); experiment: S. aureus DHFR enzymatic assay; assay type: biochemical
wild-type saDHFR, sequence (P0A017 whole entry): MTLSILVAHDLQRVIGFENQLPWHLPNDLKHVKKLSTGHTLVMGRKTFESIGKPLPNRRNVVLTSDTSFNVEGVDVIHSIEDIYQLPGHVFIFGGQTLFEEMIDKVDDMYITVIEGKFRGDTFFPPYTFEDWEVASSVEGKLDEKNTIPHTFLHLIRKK

[7] = Solubility in DMSO; assay type: physicochemical; details: at 100 μM in DMSO

| Compound | Toxic effects on MDCK cells [1] | Cell death induced in SH-SY5Y cells [2] | Inhibitory effect on the growth of S. epidermidis [3] | Inhibitory effect on the growth of E. coli JM109 [4] | Inhibitory effect on the growth of E. coli BL21 [5] | IC50 [6] [nM] | Solubility in DMSO [7] |
| --- | --- | --- | --- | --- | --- | --- | --- |
| O=C(O)CN1C(=O)C(=C2C(=O)N(Cc3ccc(Cl)cc3)c3ccccc32)SC1=S [KB1, {5-[1-(4-chlorobenzyl)-2-oxo-1,2-dihydro-3H-indol-3-ylidene]-4-oxo-2-thioxo-1,3-thiazolidin-3-yl}acetic acid] | did not show any toxic effects | 43.3% | strong inhibitory effects | did not show inhibitory effects | did not show inhibitory effects |  |  |
| O=C(O)CCCN1C(=O)C(=C2C(=O)N(Cc3ccc(Cl)cc3)c3ccccc32)SC1=S [KBS1, 4-{5-[1-(4-chlorobenzyl)-2-oxo-1,2-dihydro-3H-indol-3-ylidene]-4-oxo-2-thioxo-1,3-thiazolidin-3-yl}butanoic acid] | weak toxic effect | 35.4–52.1% | significant inhibitory effects | no inhibitory effects | no inhibitory effects | 460 ± 170 |  |
| Cc1ccc(CN2C(=O)C(=C3SC(=S)N(CC(=O)O)C3=O)c3ccccc32)cc1 [KBS2, {5-[1-(4-methylbenzyl)-2-oxo-1,2-dihydro-3H-indol-3-ylidene]-4-oxo-2-thioxo-1,3-thiazolidin-3-yl}acetic acid] |  |  |  |  |  |  | not soluble |
| O=C(O)CN1C(=O)C(=C2C(=O)N(Cc3ccccc3Cl)c3ccccc32)SC1=S [KBS3, {5-[1-(2-chlorobenzyl)-2-oxo-1,2-dihydro-3H-indol-3-ylidene]-4-oxo-2-thioxo-1,3-thiazolidin-3-yl}acetic acid] | did not exhibit toxic effects | 35.4–52.1% | significant inhibitory effects | no inhibitory effects | no inhibitory effects |  |  |
| O=C(O)CCN1C(=O)C(=C2C(=O)N(Cc3ccc(F)cc3)c3ccccc32)SC1=S [KBS4, 3-{5-[1-(4-fluorobenzyl)-2-oxo-1,2-dihydro-3H-indol-3-ylidene]-4-oxo-2-thioxo-1,3-thiazolidin-3-yl}propanoic acid] | did not exhibit toxic effects | 35.4–52.1% | significant inhibitory effects | no inhibitory effects | no inhibitory effects |  |  |
| CCOCCCN1C(=O)C(=C2C(=O)N(Cc3ccc(Cl)cc3)c3ccccc32)SC1=S [KBS5, 1-(4-chlorobenzyl)-3-[3-(3-ethoxypropyl)-4-oxo-2-thioxo-1,3-thiazolidin-5-ylidene]-1,3-dihydro-2H-indol-2-one] |  |  | inactive |  |  |  |  |
